Experimental data taken from ChEMBL document CHEMBL1140016, “Arylpropanolamines: selective beta3 agonists arising from strategies to mitigate phase I metabolic transformations” (Bioorg Med Chem Lett, 2007).

Assays:
Homo sapiens [1] = organism: Homo sapiens; assay: Selectivity ratio of Ki for human adrenergic beta-1 receptor to Ki for human adrenergic beta-3 receptor
[2] = target: T1, Beta-3 adrenergic receptor (Homo sapiens, UniProt P13945); assay: Intrinsic activity at human cloned adrenergic beta3 receptor expressed in CHO cells assessed as cAMP accumulation relative to isoproterenol; format: functional, cell-based
Target sequence in this assay (P13945 whole entry, looked up): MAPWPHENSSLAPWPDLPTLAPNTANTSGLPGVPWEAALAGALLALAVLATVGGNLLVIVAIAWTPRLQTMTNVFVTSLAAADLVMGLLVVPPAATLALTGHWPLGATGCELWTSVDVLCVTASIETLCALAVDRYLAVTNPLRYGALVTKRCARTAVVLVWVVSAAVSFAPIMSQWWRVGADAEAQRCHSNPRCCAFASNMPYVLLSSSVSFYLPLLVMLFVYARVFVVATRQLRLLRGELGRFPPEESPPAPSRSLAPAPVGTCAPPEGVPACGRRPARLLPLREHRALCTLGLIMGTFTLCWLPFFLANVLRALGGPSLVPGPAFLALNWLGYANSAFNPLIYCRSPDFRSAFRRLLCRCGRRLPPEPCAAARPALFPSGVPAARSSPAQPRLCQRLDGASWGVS

[3] = target: Beta-1 adrenergic receptor (Homo sapiens, UniProt P08588); assay: Displacement of [125I]iodocyanopindolol from human cloned adrenergic beta-1 receptor expressed in CHO cells; format: cell-based
[4] = target: T1, Beta-3 adrenergic receptor; assay: Displacement of [125I]iodocyanopindolol from cloned human adrenergic beta-3 receptor expressed in CHO cells; format: cell-based
Target sequence in this assay (P13945 whole entry): as the sequence (P13945 whole entry, looked up) above

Homo sapiens [5] = organism: Homo sapiens; assay: Selectivity ratio of Ki for adrenergic beta2 receptor Ki for adrenergic beta-3 receptor
[6] = target: Beta-2 adrenergic receptor (Homo sapiens, UniProt P07550); assay: Displacement of [125I]iodocyanopindolol from human cloned adrenergic beta-2 receptor expressed in CHO cells; format: cell-based
African green monkey [7] = assay: Effect on African green monkey assessed as change in free fatty acid level at 0.1 mg/kg, iv; format: functional, Chlorocebus sabaeus
How it was run: (§1)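 Single iv dose given to ketamine-sedated African green monkeys, either 0.1 or 0.5 mg/kg as the line states. Three read-outs were recorded after dosing: change in serum free fatty acids (β3 lipolysis), change in serum K+ (a decrease is β2-mediated) and change in heart rate (β1/β2 tachycardia). Changes were tested for significance at P < 0.05.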

African green monkey [8] = assay: Effect on potassium levels in African green monkey serum at 0.1 mg/kg, iv; format: functional, Chlorocebus sabaeus; parameters: unit not given beside the values; how it was run: as §1
African green monkey [9] = assay: Effect on tachycardia in African green monkey assessed as change in heart rate at 0.1 mg/kg, iv; format: functional, Chlorocebus sabaeus; how it was run: as §1
[10] = target: Beta-1 adrenergic receptor (Cavia porcellus) (UniProt B0FL73); assay: Intrinsic activity at adrenergic beta-1 receptor in spontaneously beating guinea pig atria assessed as acceleration in contraction relative to isoproterenol
Chain of Beta-1 adrenergic receptor (Cavia porcellus) (B0FL73 1-467): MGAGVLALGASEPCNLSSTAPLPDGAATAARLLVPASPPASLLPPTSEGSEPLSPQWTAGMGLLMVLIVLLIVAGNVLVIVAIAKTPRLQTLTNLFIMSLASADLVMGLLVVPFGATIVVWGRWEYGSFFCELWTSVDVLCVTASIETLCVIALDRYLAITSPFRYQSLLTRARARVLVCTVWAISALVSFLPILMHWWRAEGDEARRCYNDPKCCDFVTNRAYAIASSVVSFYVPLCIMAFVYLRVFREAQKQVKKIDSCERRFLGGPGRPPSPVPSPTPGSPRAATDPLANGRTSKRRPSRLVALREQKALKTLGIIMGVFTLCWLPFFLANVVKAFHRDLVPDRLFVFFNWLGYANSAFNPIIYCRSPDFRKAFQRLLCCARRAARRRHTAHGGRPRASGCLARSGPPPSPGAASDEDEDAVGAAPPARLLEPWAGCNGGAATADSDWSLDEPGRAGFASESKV

Chain of Beta-2 adrenergic receptor (P07550 whole entry): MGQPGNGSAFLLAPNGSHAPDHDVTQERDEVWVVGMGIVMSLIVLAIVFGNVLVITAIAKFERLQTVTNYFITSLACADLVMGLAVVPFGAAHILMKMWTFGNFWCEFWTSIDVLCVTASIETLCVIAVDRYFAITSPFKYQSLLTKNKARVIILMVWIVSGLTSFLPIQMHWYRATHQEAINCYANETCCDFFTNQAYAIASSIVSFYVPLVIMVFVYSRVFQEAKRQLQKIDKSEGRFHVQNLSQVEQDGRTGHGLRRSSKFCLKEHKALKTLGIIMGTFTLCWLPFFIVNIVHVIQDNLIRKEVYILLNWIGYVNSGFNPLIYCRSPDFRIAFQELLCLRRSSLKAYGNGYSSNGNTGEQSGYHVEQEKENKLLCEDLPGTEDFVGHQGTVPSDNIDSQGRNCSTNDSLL
Chain of Beta-1 adrenergic receptor (P08588 whole entry): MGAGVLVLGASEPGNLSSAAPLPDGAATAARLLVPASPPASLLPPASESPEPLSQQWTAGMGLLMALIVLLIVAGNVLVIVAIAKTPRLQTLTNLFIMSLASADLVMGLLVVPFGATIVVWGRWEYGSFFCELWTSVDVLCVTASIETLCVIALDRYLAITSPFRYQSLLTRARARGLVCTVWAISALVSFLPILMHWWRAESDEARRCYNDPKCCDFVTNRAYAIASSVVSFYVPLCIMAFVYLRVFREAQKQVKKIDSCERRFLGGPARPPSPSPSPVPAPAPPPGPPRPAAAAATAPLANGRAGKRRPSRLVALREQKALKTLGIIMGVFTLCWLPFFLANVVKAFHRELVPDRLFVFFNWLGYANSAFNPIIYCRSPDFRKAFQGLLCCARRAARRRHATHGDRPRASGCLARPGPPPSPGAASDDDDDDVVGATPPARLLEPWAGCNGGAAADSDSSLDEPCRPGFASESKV

Row | SMILES | Ratio Ki (Homo sapiens [1]) | Intrinsic activity [2] | Ki [3] | Ki [4] | Ratio Ki (Homo sapiens [5]) | Ki [6] | Activity (African green monkey [7]) | Activity (African green monkey [8]) | Activity (African green monkey [9]) | Intrinsic activity [10]
1 | COc1ccc([C@H](CCc2ccccc2Cl)NC[C@H](O)Cc2ccc(O)c(NS(C)(=O)=O)c2)cc1OC | 39 | 73% | 270 nM | 7 nM | 8 | 57 nM | – | – | – | –
2 | COc1ccc([C@@H](Cc2ccc(Cl)cc2)NC[C@@H](O)Cc2ccc(O)c(NS(C)(=O)=O)c2)cc1OC | 24 | 68% | – | 24 nM | 6 | – | – | – | – | –
3 | COc1ccc(CCNCC(O)Cc2ccc(O)c(NS(C)(=O)=O)c2)cc1OC (configuration not stated) | 0.6 | 35% | – | 7300 nM | 0.1 | – | – | – | – | –
4 | COc1ccc([C@@H](Cc2ccccc2)NC[C@@H](O)Cc2ccc(O)c(NS(C)(=O)=O)c2)cc1O | – | 70% | 3200 nM | 8 nM | – | 1070 nM | – | – | – | –
5 | COc1ccc(C(C)(C)NC[C@H](O)c2ccc(O)c(NS(C)(=O)=O)c2)cc1 | – | 86% | – | 7 nM | – | – | – | – | – | –
6 | COc1ccc(C(C)(C)NC[C@H](O)c2ccc(O)c(NS(C)(=O)=O)c2F)cc1 | – | 88% | – | 200 nM | – | – | – | – | – | –
7 | CS(=O)(=O)Nc1cc(OC[C@@H](O)CN[C@H](Cc2ccccc2)c2ccc(OC(F)F)cc2)ccc1O | 66 | 48% | – | 5 nM | 7 | – | – | – | – | –
8 | CS(=O)(=O)Nc1cc(C[C@@H](O)CN[C@@H](CCc2ccccc2)c2ccc(OC(F)F)c(OC(F)F)c2)ccc1O | 8 | 86% | 490 nM | 59 nM | 1 | 71 nM | – | – | – | –
9 | CS(=O)(=O)Nc1cc(OC[C@@H](O)CN)ccc1O | 0.08 | 47% | – | 15000 nM | 0.04 | – | – | – | – | –
10 | COc1ccc([C@@H](Cc2cccc(Cl)c2)NC[C@@H](O)Cc2ccc(O)c(NS(C)(=O)=O)c2)cc1OC | 52 | 68% | – | 6 nM | 13 | – | 0.92 | -0.55 | 6 | –
11 | COc1cccc([C@@H](Cc2ccccc2)NC[C@@H](O)Cc2ccc(O)c(NS(C)(=O)=O)c2)c1 | – | 44% | 3600 nM | 110 nM | – | 350 nM | – | – | – | –
12 | COc1ccc(CNC[C@H](O)COc2ccc(O)c(NS(C)(=O)=O)c2)cc1 | 3 | 46% | – | 360 nM | 0.4 | – | – | – | – | –
13 | CS(=O)(=O)Nc1cc(CC[C@@H](O)CN[C@H](Cc2ccccc2)c2ccc(OC(F)F)cc2)ccc1O | 38 | 40% | – | 880 nM | 7 | – | – | – | – | –
14 | COc1ccc([C@@H](Cc2ccccc2)NC[C@H](O)CCc2ccc(O)c(NS(C)(=O)=O)c2)cc1OC | 112 | 60% | – | 160 nM | 27 | – | – | – | – | –
15 | CS(=O)(=O)Nc1cc(C[C@H](O)CN[C@H](Cc2ccccc2)c2ccc(OC(F)F)c(OC(F)F)c2)ccc1O | – | 60% | 690 nM | 19 nM | – | 102 nM | – | – | – | 0%
16 | COc1cccc([C@@H](Cc2ccccc2)NC[C@H](O)Cc2ccc(O)c(NS(C)(=O)=O)c2)c1 | – | 27% | > 10000 nM | 1100 nM | – | 2700 nM | – | – | – | 0%
17 | COc1ccc([C@H](Cc2ccccc2)NC[C@H](O)Cc2ccc(O)c(NS(C)(=O)=O)c2)cc1OC | – | 70% | 47000 nM | 150 nM | – | 820 nM | – | – | – | 48%
18 | COc1ccc(CC(Cc2ccc(OC)c(OC)c2)NC[C@@H](O)Cc2ccc(O)c(NS(C)(=O)=O)c2)cc1OC | 3 | 75% | – | 170 nM | 0.2 | – | – | – | – | –

Row | SMILES | Ratio Ki (Homo sapiens [1]) | Intrinsic activity [2] | Ki [3] | Ki [4] | Ratio Ki (Homo sapiens [5]) | Ki [6] | Activity (African green monkey [7]) | Activity (African green monkey [8]) | Activity (African green monkey [9]) | Intrinsic activity [10]
19 | CS(=O)(=O)Nc1c(O)ccc([C@@H](O)CN)c1F | – | 0% | – | 120000 nM | – | – | – | – | – | –
20 | COc1ccc([C@H](NC[C@H](O)c2ccc(O)c(NS(C)(=O)=O)c2)C(=O)Nc2ccccc2)cc1 (stereo in doubt; 1a) | – | 119% | – | – | – | – | – | – | – | –
21 | COc1ccc([C@H](Cc2ccccc2)NC[C@@H](O)Cc2ccc(O)c(NS(C)(=O)=O)c2)cc1OC | – | 62% | 560 nM | 9 nM | – | 24 nM | – | – | – | 75%
22 | COc1ccc([C@@H](Cc2ccccc2Cl)NC[C@@H](O)Cc2ccc(O)c(NS(C)(=O)=O)c2)cc1OC | 58 | 65% | – | 7 nM | 13 | – | – | – | – | –
23 | CS(=O)(=O)Nc1c(O)ccc([C@@H](O)CN[C@H](Cc2ccccc2)c2ccc(OC(F)F)cc2)c1F | – | 77% | – | 270 nM | – | – | – | – | – | –
24 | COc1ccc([C@H](CCc2cccc(Cl)c2)NC[C@H](O)Cc2ccc(O)c(NS(C)(=O)=O)c2)cc1OC | 14 | 57% | 420 nM | 29 nM | 1 | 26 nM | – | – | – | –
25 | COc1ccc([C@@H](Cc2ccccc2)NC[C@H](O)COc2ccc(O)c(NS(C)(=O)=O)c2)cc1OC | 120 | 67% | – | 3 nM | 15 | – | – | – | – | –
26 | COc1ccc([C@H](CCc2ccccc2)NC[C@H](O)Cc2ccc(O)c(NS(C)(=O)=O)c2)cc1 | 24 | 93% | 730 nM | 31 nM | 9 | 280 nM | – | – | – | –
27 | CS(=O)(=O)Nc1cc(C[C@H](O)CN[C@H](Cc2ccccc2)c2ccc(Cl)c(Cl)c2)ccc1O | – | 70% | 1500 nM | 133 nM | – | 38 nM | – | – | – | –
28 | COc1ccc([C@@H](Cc2ccccc2)NC[C@H](O)Cc2ccc(O)c(NS(C)(=O)=O)c2)cc1OC | – | 43% | > 10000 nM | 25 nM | – | 1500 nM | – | – | – | 0%
29 | CS(=O)(=O)Nc1cc([C@@H](O)CN)ccc1O | – | 93% | – | 17000 nM | – | – | – | – | – | –
30 | COc1ccc(CNC[C@H](O)CCc2ccc(O)c(NS(C)(=O)=O)c2)cc1 | 1 | 42% | – | 3700 nM | 1 | – | – | – | – | –
31 | COc1cccc([C@H](CCc2ccccc2)NC[C@H](O)Cc2ccc(O)c(NS(C)(=O)=O)c2)c1 | 1 | 44% | 570 nM | 390 nM | 0.5 | 200 nM | – | – | – | –
32 | COc1ccc([C@@H](Cc2ccccc2)NC[C@H](O)Cc2ccc(O)c(NS(C)(=O)=O)c2)cc1 | – | 30% | > 10000 nM | 460 nM | – | 3100 nM | – | – | – | 0%
33 | COc1ccc([C@@H](Cc2ccccc2)NC[C@@H](O)Cc2ccc(O)c(NS(C)(=O)=O)c2)cc1 | – | 65% | 6000 nM | 53 nM | – | 510 nM | – | – | – | –
34 | COc1ccc(CNCC(O)Cc2ccc(O)c(NS(C)(=O)=O)c2)cc1 (configuration not stated) | 2 | 50% | – | 1100 nM | 0.3 | – | – | – | – | –
35 | COc1ccc([C@H](NC[C@H](O)c2ccc(O)c(NS(C)(=O)=O)c2F)C(=O)Nc2ccccc2)cc1 | – | 58% | – | – | – | – | – | – | – | –
36 | CS(=O)(=O)Nc1cc(C[C@H](O)CNC(c2ccc(OC(F)F)cc2)c2ccc(OC(F)F)cc2)ccc1O | 3 | 60% | – | 340 nM | 0.6 | – | – | – | – | –
